Measurements reported in ChEMBL document CHEMBL3232791, “Synthesis and antibacterial evaluation of amino acid-antibiotic conjugates” (2014).

How the values were obtained:
Assay type in all cases: functional
[1] = tested on: Staphylococcus aureus; assay: Antibacterial activity against Staphylococcus aureus RN4220 assessed as growth inhibition at 8 ug/ml after 16 hrs by spectrophotometric analysis; details: RN4220, 16 h, read-out: GI
Outline: (§1)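 Growth inhibition read as OD600 on 300 µL culture samples, with untreated control cultures taken as maximum growth. Percent inhibition = (OD600 control − OD600 treated) × 100 / OD600 control. Parent antibiotics and their conjugates were run in parallel at three concentrations per compound, in biological duplicate.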

[2] = tested on: Pseudomonas aeruginosa; assay: Antibacterial activity against Pseudomonas aeruginosa PAO1 assessed as growth inhibition at 10 ug/ml after 16 hrs by spectrophotometric analysis; details: PAO1, 16 h, read-out: GI; outline: as §1
[3] = tested on: Escherichia coli; assay: Antibacterial activity against Escherichia coli DH5alpha assessed as growth inhibition at 0.0635 ug/ml after 16 hrs by spectrophotometric method; details: DH5[alpha], read-out: GI; outline: as §1
[4] = tested on: Pseudomonas aeruginosa; assay: Antibacterial activity against Pseudomonas aeruginosa PAO1 assessed as growth inhibition at 20 ug/ml after 16 hrs by spectrophotometric analysis; details: PAO1, 16 h, read-out: GI; outline: as §1
[5] = tested on: Escherichia coli; assay: Antibacterial activity against Escherichia coli DH5alpha assessed as growth inhibition at 0.125 ug/ml after 16 hrs by spectrophotometric method; details: DH5[alpha], read-out: GI; outline: as §1
[6] = tested on: Staphylococcus aureus; assay: Antibacterial activity against Staphylococcus aureus RN4220 assessed as growth inhibition at 2 ug/ml after 16 hrs by spectrophotometric analysis; details: RN4220, 16 h, read-out: GI; outline: as §1
[7] = tested on: Bacillus subtilis; assay: Antibacterial activity against Bacillus subtilis 168 assessed as growth inhibition at 0.4 ug/ml after 16 hrs by spectrophotometric analysis; details: subsp. subtilis str. 168, 16 h, read-out: GI; outline: as §1
[8] = tested on: Escherichia coli; assay: Antibacterial activity against Escherichia coli DH5alpha assessed as growth inhibition at 0.5 ug/ml after 16 hrs by spectrophotometric method; details: DH5[alpha], read-out: GI; outline: as §1
[9] = tested on: Bacillus subtilis; assay: Antibacterial activity against Bacillus subtilis 168 assessed as growth inhibition at 0.2 ug/ml after 16 hrs by spectrophotometric analysis; details: subsp. subtilis str. 168, 16 h, read-out: GI; outline: as §1
[10] = tested on: Staphylococcus aureus; assay: Antibacterial activity against Staphylococcus aureus RN4220 assessed as growth inhibition at 4 ug/ml after 16 hrs by spectrophotometric analysis; details: RN4220, 16 h, read-out: GI; outline: as §1
[11] = tested on: Bacillus subtilis; assay: Antibacterial activity against Bacillus subtilis 168 assessed as growth inhibition at 0.1 ug/ml after 16 hrs by spectrophotometric analysis; details: subsp. subtilis str. 168, 16 h, read-out: GI; outline: as §1
[12] = tested on: Pseudomonas aeruginosa; assay: Antibacterial activity against Pseudomonas aeruginosa PAO1 assessed as growth inhibition at 40 ug/ml after 16 hrs by spectrophotometric analysis; details: PAO1, 16 h, read-out: GI; outline: as §1
[13] = tested on: Escherichia coli; assay: Antibacterial activity against Escherichia coli DH5alpha assessed as growth inhibition at 75 ug/ml after 16 hrs by spectrophotometric method; details: DH5[alpha], read-out: GI; outline: as §1
[14] = tested on: Staphylococcus aureus; assay: Antibacterial activity against Staphylococcus aureus RN4220 assessed as growth inhibition at 120 ug/ml after 16 hrs by spectrophotometric analysis; details: RN4220, 16 h, read-out: GI; outline: as §1
[15] = tested on: Escherichia coli; assay: Antibacterial activity against Escherichia coli DH5alpha assessed as growth inhibition at 50 ug/ml after 16 hrs by spectrophotometric method; details: DH5[alpha], read-out: GI; outline: as §1
[16] = tested on: Staphylococcus aureus; assay: Antibacterial activity against Staphylococcus aureus RN4220 assessed as growth inhibition at 60 ug/ml after 16 hrs by spectrophotometric analysis; details: RN4220, 16 h, read-out: GI; outline: as §1
[17] = tested on: Staphylococcus aureus; assay: Antibacterial activity against Staphylococcus aureus RN4220 assessed as growth inhibition at 240 ug/ml after 16 hrs by spectrophotometric analysis; details: RN4220, 16 h, read-out: GI; outline: as §1
[18] = tested on: Escherichia coli; assay: Antibacterial activity against Escherichia coli DH5alpha assessed as growth inhibition at 40 ug/ml after 16 hrs by spectrophotometric method; details: DH5[alpha], read-out: GI; outline: as §1

| Structure (SMILES) | inhibition of growth at 8 µg/mL [1] [%] | inhibition of growth at 10 µg/mL [2] [%] | inhibition of growth at 0.0635 µg/mL [3] [%] | inhibition of growth at 20 µg/mL [4] [%] | inhibition of growth at 0.125 µg/mL [5] [%] | inhibition of growth at 2 µg/mL [6] [%] | inhibition of growth at 0.4 µg/mL [7] [%] | inhibition of growth at 0.5 µg/mL [8] [%] | inhibition of growth at 0.2 µg/mL [9] [%] | inhibition of growth at 4 µg/mL [10] [%] | inhibition of growth at 0.1 µg/mL [11] [%] | inhibition of growth at 40 µg/mL [12] [%] | inhibition of growth at 75 µg/mL [13] [%] | inhibition of growth at 120 µg/mL [14] [%] | inhibition of growth at 50 µg/mL [15] [%] | inhibition of growth at 60 µg/mL [16] [%] | inhibition of growth at 240 µg/mL [17] [%] | inhibition of growth at 40 µg/mL [18] [%] |
| --- | --- | --- | --- | --- | --- | --- | --- | --- | --- | --- | --- | --- | --- | --- | --- | --- | --- | --- |
| O=C(NCCCC[C@H](NC(=O)OCc1ccccc1)C(=O)N1CCN(c2cc3c(cc2F)c(=O)c(C(=O)O)cn3C2CC2)CC1)OCc1ccccc1 | 62.9 | 87.1 | -0.2 | 89.7 | 4.12 | 39.3 | 40.4 | 38.9 | 12.7 | 51.6 | 9.59 | 84.2 |  |  |  |  |  |  |
| O=C(NCC(=O)N1CCN(c2cc3c(cc2F)c(=O)c(C(=O)O)cn3C2CC2)CC1)OCc1ccccc1 | 70.8 | -14 | 1.86 | -1.56 | -2.17 | 45.7 | 94.2 | 2.25 | 16.2 | 50.3 | 18.5 | 45 |  |  |  |  |  |  |
| C[C@H](NC(=O)OCc1ccccc1)C(=O)N1CCN(c2cc3c(cc2F)c(=O)c(C(=O)O)cn3C2CC2)CC1 | 55.8 | -13.3 | -0.72 | -2.13 | -2.93 | 23.2 | 91.9 | -1.86 | 42.3 | 46.1 | 12.6 | 58.2 |  |  |  |  |  |  |
| O=C(O)c1cn(C2CC2)c2cc(N3CCNCC3)c(F)cc2c1=O [CIPROFLOXACIN] | 75.3 | 91.8 | 32.5 | 91 | 52.3 | 48.4 | 94.3 | 77 |  | 63.9 | 30.4 | 89.8 |  |  |  |  |  |  |
| O=C(C[C@H](NC(=O)OCc1ccccc1)C(=O)Nc1ccc(S(=O)(=O)Nc2ncccn2)cc1)OCc1ccccc1 |  |  |  |  |  |  |  |  |  |  |  |  | 4.72 | -2.44 | 3.75 | -17.6 | 3.48 | 4.72 |
| O=C(N[C@@H](Cc1ccccc1)C(=O)Nc1ccc(S(=O)(=O)Nc2ncccn2)cc1)OCc1ccccc1 |  |  |  |  |  |  |  |  |  |  |  |  | 3.46 | 18.2 | 0.05 | -8.23 | 29.1 | 0.39 |
